Assay results from different studies.
Lines come from different studies, so protocols differ.
Target: TRAF2 and NCK-interacting protein kinase (TNIK, Homo sapiens, UniProt Q9UKE5)

`Cn1c2c(c3ccc(Cl)c(Cl)c31)C(C#N)C1(CCNCC1)NC2=O` (racemic) gave a ΔTm of -0.1 °C (thermal stability, DSF; 10 µM).
With `CCCCN(CCCC)C(=O)CN1C[C@@H](c2cc(OC)c3c(c2)OCO3)[C@H](C(=O)O)[C@H]1CC(C)(C)CCC` the remaining binding was 86% (cell-free assay, competition with immobilised ligand; 1 µM).
The ΔTm of `Cn1c2c(c3ccccc31)C(C#N)C(C)(C)NC2=O` (centres unmarked) is reported as -0.1 °C (thermal stability, DSF; 10 µM).
`C=CC(=O)Nc1cc(Nc2nccc(Nc3cc(Cl)c(F)cc3C(C)(C)O)n2)c(OC)cc1N1CC[C@@H](N(C)C)C1` has an inhibition of 47% (enzyme activity, inhibitor; 1 µM).
For `CCC1(CC)NC(=O)c2c(c3ccc(Cl)c(Cl)c3n2C)C1C#N` (centres unmarked), the ΔTm was 0.3 °C (thermal stability, DSF; 10 µM).
The inhibition of `CS(=O)(=O)Nc1cccc(-c2csc(NC(=O)CSc3nc4nccnc4c(=O)n3CCc3ccccc3)n2)c1` is reported as -2% (enzyme activity, inhibitor; 10 µM).
The remaining binding of `O=C(N[C@H]1CCCCC/C=C\C2C[C@@]2(C(=O)O)NC(=O)[C@@H]2C[C@@H](Oc3ccncc3)CN2C1=O)OC1CCCC1` (some centres unmarked) is reported as 78% (binding, competition with immobilised ligand; 1 µM).
`Cn1cnc(Br)c1C1=CN(c2ncnc3[nH]cnc23)CCS1` gave an inhibition of 21.5% (enzyme activity, inhibitor, radiometric; 50 nM).
For `CCC(=O)N[C@H]1CC[C@@H](C(=O)N(C)c2ccc(-c3nc4ccccc4o3)cc2)C1`, the remaining binding was 100% (cell-free assay, competition with immobilised ligand; 1 µM).
`CCN1CCC2(CC1)NC(=O)c1c(c3ccc(Cl)c(Cl)c3n1C)C2C#N` (racemic) has a ΔTm of 0 °C (thermal stability, DSF; 10 µM).
For `COc1ccc2cc(OCC3(C(=O)O)CN(C(=O)c4ccc(F)cc4)C3)ccc2c1`, the remaining binding was 61% (cell-free assay, competition with immobilised ligand; 1 µM).
`Cc1ccc(C(=O)Nc2ccc(CN3CCN(C)CC3)c(C(F)(F)F)c2)cc1C#Cc1cnc2cccnn12` gave a remaining activity of 34% (enzyme activity, inhibitor; 23.5 nM).
`Cc1sc(C(=O)NC2COC2)cc1-n1cc(NC(=O)Nc2c(F)cccc2Cl)cn1` gave a remaining activity of 94.5% (enzyme activity, inhibitor; 10 µM).
`CO[C@@H](C)c1c(Nc2ccc([C@@H](N(C)C(=O)C3CCS(=O)(=O)CC3)C(F)(F)F)cc2)cnc2cc(Cl)nn12` has a remaining binding of 100% (cell-free assay, competition with immobilised ligand; 1 µM).
`COc1cccc2c(NCc3ccccc3)nc(-n3c(N)nc4ccccc43)nc12` has an inhibition of 3.5% (target engagement in cells, inhibitor, chemoproteomics; 20 mM).
`CN1CCN(c2cnc3c(C4CCN(C(=O)c5ccc(OC(F)(F)F)cc5N)CC4)ncnc3c2)CC1` gave a remaining binding of 100% (cell-free assay, competition with immobilised ligand; 1 µM).
For `Cn1c2c(Cl)c(Cl)ccc2c2cc(N)[nH]c(=O)c21`, the ΔTm was 0.1 °C (thermal stability, DSF; 10 µM).
The remaining activity of `O=C(Nc1cnn(-c2csc(C(=O)NC3COC3)c2)c1)Nc1ccccc1Cl` is reported as 53.2% (enzyme activity, inhibitor; 5 µM).
With `Cn1c2c(c3ccc(Cl)c(Cl)c31)C(C#N)C1(CCN(C(=O)OC(C)(C)C)CC1)NC2=O` (racemic) the ΔTm was -0.1 °C (thermal stability, DSF; 10 µM).
For `CCCCNc1ncc2c(-c3ccc(F)cc3)nn(C[C@H]3CC[C@H](N)CC3)c2n1`, the inhibition was 62.6% (target engagement in cells, inhibitor, chemoproteomics; 20 mM).
